In ChEMBL document CHEMBL5058577, “EUbOPEN Chemogenomics Library 2 (Multiplex)” (2022):

System: HEK-293T
Test: Multiplex assay against HEK293T
Assay type: toxicity, cell-based
Conditions: human
In short: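 Four dyes were applied at seeding to live cells: Hoechst33342, BioTracker Green Microtubule Cytoskeleton Dye, MitoTracker Red and Annexin V Alexa Fluor 680. Imaging after compound addition used a CQ1 microscope at 37°C and 5% CO2. CellPathfinder machine-learning gating then sorted cells into Hoechst high-intensity objects or normal cells, normal cells into healthy, pyknosed or fragmented nuclei, and pyknosed cells into mitotic or apoptotic, with tubulin, mitochondrial-mass and membrane-permeability phenotypes given as per cents of healthy-nucleus cells.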

[1] = 12 h, 1 µM, compound concentration 1 uM, replicate 1
[2] = 12 h, 1 µM, compound concentration 1 uM, replicate 2
[3] = 12 h, 10 µM, compound concentration 10 uM, replicate 1
[4] = 12 h, 10 µM, compound concentration 10 uM, replicate 2
[5] = 24 h, 1 µM, compound concentration 1 uM, replicate 1
[6] = 24 h, 1 µM, compound concentration 1 uM, replicate 2
[7] = 24 h, 10 µM, compound concentration 10 uM, replicate 1
[8] = 24 h, 10 µM, compound concentration 10 uM, replicate 2
[9] = 48 h, 1 µM, compound concentration 1 uM, replicate 1
[10] = 48 h, 1 µM, compound concentration 1 uM, replicate 2
[11] = 48 h, 10 µM, compound concentration 10 uM, replicate 1
[12] = 48 h, 10 µM, compound concentration 10 uM, replicate 2

With CN(C)C(=O)Cn1cc(-c2ccc(-c3cncc4ccccc34)cc2)cn1 the “Population Apoptotic (%)” value [1] was 52%, the “Population Fragmented Nuclei (%)” value [1] was 5% and the “Population Healthy Nuclei (%)” value [1] was 81%. The “Population Hoechst High Intensity Objects (%)” value [1] was 7%, the “Population Membrane Permeable-Phenotype (%)” value [1] was 0% and the “Population Mitochondria Different-Phenotype (%)” value [1] was 50%. The “Population Mitotic Cells (%)” value [1] was 47%, the “Population Normal (%)” value [1] was 92% and the “Population Pyknosed Nuclei (%)” value [1] was 12%. For the same compound, the “Population Tubulin-Different-Phenotype (%)” value [1] was 35%, the “Total Cell Count” value [1] was 411 and the “Population Apoptotic (%)” value [2] was 40%. The “Population Fragmented Nuclei (%)” value [2] was 4%, the “Population Healthy Nuclei (%)” value [2] was 80% and the “Population Hoechst High Intensity Objects (%)” value [2] was 2%. The “Population Mitochondria Different-Phenotype (%)” value [2] was 58%, the “Population Mitotic Cells (%)” value [2] was 59% and the “Population Normal (%)” value [2] was 97%. For the same compound, the “Population Pyknosed Nuclei (%)” value [2] was 14%, the “Population Tubulin-Different-Phenotype (%)” value [2] was 23% and the “Total Cell Count” value [2] was 337. The “Population Apoptotic (%)” value [3] was 48%, the “Population Fragmented Nuclei (%)” value [3] was 8% and the “Population Healthy Nuclei (%)” value [3] was 73%. The “Population Hoechst High Intensity Objects (%)” value [3] was 6%, the “Population Membrane Permeable-Phenotype (%)” value [3] was 0% and the “Population Mitochondria Different-Phenotype (%)” value [3] was 65%. For the same compound, the “Population Mitotic Cells (%)” value [3] was 51%, the “Population Normal (%)” value [3] was 93% and the “Population Pyknosed Nuclei (%)” value [3] was 17%. For the same compound, the “Population Tubulin-Different-Phenotype (%)” value [3] was 47%, the “Total Cell Count” value [3] was 264 and the “Population Apoptotic (%)” value [4] was 69%. For the same compound, the “Population Healthy Nuclei (%)” value [4] was 76%, the “Population Hoechst High Intensity Objects (%)” value [4] was 19% and the “Population Mitochondria Different-Phenotype (%)” value [4] was 69%. For the same compound, the “Population Mitotic Cells (%)” value [4] was 30%, the “Population Normal (%)” value [4] was 80% and the “Population Pyknosed Nuclei (%)” value [4] was 15%. The “Population Tubulin-Different-Phenotype (%)” value [4] was 43%, the “Total Cell Count” value [4] was 321 and the “Population Apoptotic (%)” value [5] was 47%. The “Population Fragmented Nuclei (%)” value [5] was 10%, the “Population Healthy Nuclei (%)” value [5] was 79% and the “Population Hoechst High Intensity Objects (%)” value [5] was 6%. For the same compound, the “Population Membrane Permeable-Phenotype (%)” value [5] was 0%, the “Population Mitochondria Different-Phenotype (%)” value [5] was 38% and the “Population Mitotic Cells (%)” value [5] was 52%. For the same compound, the “Population Normal (%)” value [5] was 93%, the “Population Pyknosed Nuclei (%)” value [5] was 10% and the “Population Tubulin-Different-Phenotype (%)” value [5] was 24%. The “Total Cell Count” value [5] was 498, the “Population Apoptotic (%)” value [6] was 40% and the “Population Fragmented Nuclei (%)” value [6] was 6%. The “Population Healthy Nuclei (%)” value [6] was 82%, the “Population Hoechst High Intensity Objects (%)” value [6] was 7% and the “Population Mitochondria Different-Phenotype (%)” value [6] was 45%. For the same compound, the “Population Mitotic Cells (%)” value [6] was 60%, the “Population Normal (%)” value [6] was 92% and the “Population Tubulin-Different-Phenotype (%)” value [6] was 23%. For the same compound, the “Total Cell Count” value [6] was 355, the “Population Apoptotic (%)” value [7] was 48% and the “Population Fragmented Nuclei (%)” value [7] was 9%. The “Population Healthy Nuclei (%)” value [7] was 75%, the “Population Hoechst High Intensity Objects (%)” value [7] was 6% and the “Population Membrane Permeable-Phenotype (%)” value [7] was 0%. For the same compound, the “Population Mitochondria Different-Phenotype (%)” value [7] was 65%, the “Population Mitotic Cells (%)” value [7] was 51% and the “Population Normal (%)” value [7] was 93%. For the same compound, the “Population Pyknosed Nuclei (%)” value [7] was 14%, the “Population Tubulin-Different-Phenotype (%)” value [7] was 44% and the “Total Cell Count” value [7] was 283. The “Population Apoptotic (%)” value [8] was 45%, the “Population Fragmented Nuclei (%)” value [8] was 10% and the “Population Hoechst High Intensity Objects (%)” value [8] was 14%. The “Population Mitochondria Different-Phenotype (%)” value [8] was 53%, the “Population Mitotic Cells (%)” value [8] was 54% and the “Population Normal (%)” value [8] was 85%. The “Population Pyknosed Nuclei (%)” value [8] was 13%, the “Population Tubulin-Different-Phenotype (%)” value [8] was 30% and the “Total Cell Count” value [8] was 362. For the same compound, the “Population Apoptotic (%)” value [9] was 35%, the “Population Fragmented Nuclei (%)” value [9] was 19% and the “Population Healthy Nuclei (%)” value [9] was 74%. The “Population Hoechst High Intensity Objects (%)” value [9] was 8%, the “Population Membrane Permeable-Phenotype (%)” value [9] was 1% and the “Population Mitochondria Different-Phenotype (%)” value [9] was 40%. For the same compound, the “Population Mitotic Cells (%)” value [9] was 64%, the “Population Normal (%)” value [9] was 91% and the “Population Pyknosed Nuclei (%)” value [9] was 6%. For the same compound, the “Population Tubulin-Different-Phenotype (%)” value [9] was 25%, the “Total Cell Count” value [9] was 554 and the “Population Apoptotic (%)” value [10] was 60%. For the same compound, the “Population Fragmented Nuclei (%)” value [10] was 11%, the “Population Healthy Nuclei (%)” value [10] was 82% and the “Population Hoechst High Intensity Objects (%)” value [10] was 5%. The “Population Membrane Permeable-Phenotype (%)” value [10] was 0%, the “Population Mitochondria Different-Phenotype (%)” value [10] was 32% and the “Population Mitotic Cells (%)” value [10] was 39%. The “Population Normal (%)” value [10] was 94%, the “Population Pyknosed Nuclei (%)” value [10] was 5% and the “Population Tubulin-Different-Phenotype (%)” value [10] was 17%. For the same compound, the “Total Cell Count” value [10] was 430, the “Population Apoptotic (%)” value [11] was 66% and the “Population Fragmented Nuclei (%)” value [11] was 23%. The “Population Healthy Nuclei (%)” value [11] was 63%, the “Population Hoechst High Intensity Objects (%)” value [11] was 11% and the “Population Membrane Permeable-Phenotype (%)” value [11] was 0%. The “Population Mitochondria Different-Phenotype (%)” value [11] was 56%, the “Population Mitotic Cells (%)” value [11] was 33% and the “Population Normal (%)” value [11] was 88%. For the same compound, the “Population Pyknosed Nuclei (%)” value [11] was 12%, the “Population Tubulin-Different-Phenotype (%)” value [11] was 30% and the “Total Cell Count” value [11] was 379. The “Population Apoptotic (%)” value [12] was 59%, the “Population Healthy Nuclei (%)” value [12] was 70% and the “Population Hoechst High Intensity Objects (%)” value [12] was 8%. The “Population Mitochondria Different-Phenotype (%)” value [12] was 43%, the “Population Mitotic Cells (%)” value [12] was 40% and the “Population Normal (%)” value [12] was 91%. The “Population Pyknosed Nuclei (%)” value [12] was 6%, the “Population Tubulin-Different-Phenotype (%)” value [12] was 23% and the “Total Cell Count” value [12] was 429.
